From ChEMBL document CHEMBL2424600, “Synthetic polyamines activating autophagy: effects on cancer cell death” (Eur J Med Chem, 2013)
Activity calls are given as the source filed them. The rule behind the calls is not given here.

Columns and labels:
HeLa [1] = experiment: Cytotoxicity against human HeLa cells assessed as cell survival after 24 hrs by trypan blue exclusion assay; assay type: functional, cell-based
Summary of the method: (§1)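 Cells exposed 24 h to increasing concentrations (DMSO vehicle, 0.1% of medium; controls got DMSO) at 37 °C, 5% CO2. Viability by trypan blue exclusion, triplicate samples, at least 10 fields counted each; survival as % of viable cells vs control. IC50 read from dose–response curve as concentration giving 50% survival.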

[2] = Cytotoxicity against human C-28/I2 cells assessed as cell survival after 24 hrs by trypan blue exclusion assay; assay type: cell-based; details: C28/I2, 24 h; summary of the method: as §1
Thymocyte = experiment: Cytotoxicity against rat thymocytes assessed as cell survival after 24 hrs by trypan blue exclusion assay; assay type: cell-based; summary of the method: as §1
HeLa [3] = experiment: Induction of autophagy in human HeLa cells assessed as conversion of LC3-1 protein to LC3-2 protein at 25 uM after 24 hrs by Western blot analysis; assay type: functional, cell-based
Summary of the method: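 HeLa incubated 24 h with DENSPM (25 µM) or spermidine (8 mM); LC3-I/LC3-II processing by Western blot of 50 µg protein with monoclonal anti-LC3 antibody.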

HeLa [4] = experiment: Cytotoxicity against human HeLa cells assessed as decrease in cell survival at 25 uM after 24 hrs by trypan blue exclusion assay relative to control; assay type: functional; details: read-out: Survival
Summary of the method: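 HeLa cells grown in EMEM with 10% FBS, 1% glutamine, 1% nonessential amino acids, 1 mM pyruvate and antibiotics at 37 °C in 5% CO2. Compound added from DMSO stock (DMSO 0.1% of volume; controls got DMSO only) and exposed 24 h. Viability read by trypan blue exclusion in triplicate samples, at least 10 fields counted. Survival given as % viable cells versus control.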

HeLa [5] = experiment: Induction of apoptosis in human HeLa cells assessed as increase in caspase 3/7 activity at 25 uM after 24 hrs by DEVD-based fluorometric analysis; assay type: functional, cell-based
Summary of the method: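 HeLa treated 24 h with 25 µM DENSPM (positive control) or the indicated concentrations of compound; DEVDase (caspase 3/7) activity measured. Means ± S.E.M. of three replicates vs control.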

HeLa [6] = experiment: Induction of autophagy in human HeLa cells assessed as acidic vesicles accumulation at 20 uM after 3 hrs by acridine orange staining-based immunofluorescence microscopic analysis; assay type: functional, cell-based
Summary of the method: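 HeLa incubated 3 h with 20 µM compound; acidic vesicle accumulation scored after acridine orange staining. Triplicate means ± S.E.M.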

SMILES	IC50 (HeLa [1]) [µM]	IC50 [2] [µM]	IC50 (Thymocyte) [µM]	Activity (HeLa [3])	viability at 25 µM (HeLa [4]) [%]	Activity (HeLa [5])	Activity (HeLa [6])
COc1ccccc1CNCCCCCCNCCCCCCCCNCCCCCCNCc1ccccc1OC [METHOCTRAMINE]	> 100	> 100	> 100	–	–	–	–
CCNCCCNCCCNCCCNCC [BIS(ETHYL)NORSPERMINE]	–	–	–	inactive	50	Active	–
c1ccc(C(CNCCCCCCNCCCCCCCCNCCCCCCNCC(c2ccccc2)c2ccccc2)c2ccccc2)cc1	18	60	82	–	–	–	Active
